Data reported in ChEMBL document CHEMBL2434934, “Multicomponent synthesis and anticonvulsant activity of monocyclic 2,6-diketopiperazine derivatives” (Med Chem Res, 2013).
Activity calls are given as the source filed them. The calls are words filed in the database; no cut-off is given here.

How the values were obtained:
Mus musculus [1] = test: Anticonvulsant activity in albino mouse assessed as protection against subcutaneous metrazole-induced seizures at 30 mg/kg, ip after 0.5 to 4 hrs; type: functional, organism-based; design: dose 30 mg/kg
Procedure, shortened: (§1)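 Mice were dosed ip at 30, 100 or 300 mg/kg and tested at two or more time points. Protection meant absence of clonic seizures lasting at least 5 s, scored as number protected/number tested.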

Mus musculus [2] = test: Neurotoxicity in albino mouse at 30 mg/kg, ip after 0.5 to 4 hrs by rotarod test; type: toxicity, organism-based; design: dose 30 mg/kg, route intraperitoneal; conditions: in vivo
Procedure, shortened: (§2)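 Mice received the compound ip and were tested at intervals of 0.25 to 4 h after dosing. Neurological impairment was scored as inability to keep equilibrium on a rod rotating at 6 rpm for a given time. The footnotes also record inability to grasp the rod and loss of righting reflex. Results were expressed as number toxic/number tested.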

Mus musculus [3] = test: Neurotoxicity in albino mouse at 100 mg/kg, ip after 0.5 to 4 hrs by rotarod test; type: toxicity, organism-based; design: dose 100 mg/kg, route intraperitoneal; conditions: in vivo; procedure, shortened: as §2
Mus musculus [4] = test: Anticonvulsant activity in albino mouse assessed as protection against subcutaneous metrazole-induced seizures at 100 mg/kg, ip after 0.5 to 4 hrs; type: functional, organism-based; design: dose 100 mg/kg; procedure, shortened: as §1
Mus musculus [5] = test: Anticonvulsant activity in albino mouse assessed as protection against maximal electroshock-induced seizures at 300 mg/kg, ip after 4 hrs; type: functional, organism-based; design: dose 300 mg/kg
Procedure, shortened: (§3)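 A 0.2 s electrical stimulus of 50 mA was applied to mice through corneal electrodes primed with an electrolyte solution containing an anesthetic. This followed ip dosing at 30, 100 or 300 mg/kg, with testing at two or more time points. Protection meant abolition of the hindlimb tonic extensor component, scored as number protected/number tested.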

Mus musculus [6] = test: Anticonvulsant activity in albino mouse assessed as protection against maximal electroshock-induced seizures at 30 mg/kg, ip after 0.5 to 4 hrs; type: functional, organism-based; design: dose 30 mg/kg; procedure, shortened: as §3
Mus musculus [7] = test: Neurotoxicity in albino mouse at 300 mg/kg, ip after 4 hrs by rotarod test; type: toxicity, organism-based; design: dose 300 mg/kg, route intraperitoneal; conditions: in vivo; procedure, shortened: as §2
Mus musculus [8] = test: Anticonvulsant activity in albino mouse assessed as protection against maximal electroshock-induced seizures at 300 mg/kg, ip after 0.5 hrs; type: functional, organism-based; design: dose 300 mg/kg; procedure, shortened: as §3
Mus musculus [9] = test: Anticonvulsant activity in albino mouse assessed as protection against subcutaneous metrazole-induced seizures at 300 mg/kg, ip after 0.5 to 4 hrs; type: functional, organism-based; design: dose 300 mg/kg; procedure, shortened: as §1
Mus musculus [10] = test: Anticonvulsant activity in albino mouse assessed as protection against maximal electroshock-induced seizures at 100 mg/kg, ip after 0.5 to 4 hrs; type: functional, organism-based; design: dose 100 mg/kg; procedure, shortened: as §3
Mus musculus [11] = test: Anticonvulsant activity in albino mouse assessed as protection against maximal electroshock-induced seizures at 30 mg/kg, ip after 2 hrs; type: functional, organism-based; design: dose 30 mg/kg; procedure, shortened: as §3
Mus musculus [12] = test: Neurotoxicity in albino mouse at 30 mg/kg, ip after 2 hrs by rotarod test; type: toxicity, organism-based; design: dose 30 mg/kg, route intraperitoneal; conditions: in vivo; procedure, shortened: as §2
Mus musculus [13] = test: Neurotoxicity in albino mouse at 300 mg/kg, ip after 2 hrs by rotarod test; type: toxicity, organism-based; design: dose 300 mg/kg, route intraperitoneal; conditions: in vivo; procedure, shortened: as §2
Mus musculus [14] = test: Anticonvulsant activity in albino mouse assessed as protection against maximal electroshock-induced seizures at 100 mg/kg, ip after 2 hrs; type: functional, organism-based; design: dose 100 mg/kg; procedure, shortened: as §3
Mus musculus [15] = test: Neurotoxicity in albino mouse at 100 mg/kg, ip after 2 hrs by rotarod test; type: toxicity, organism-based; design: dose 100 mg/kg, route intraperitoneal; conditions: in vivo; procedure, shortened: as §2
Mus musculus [16] = test: Anticonvulsant activity in albino mouse assessed as protection against maximal electroshock-induced seizures at 300 mg/kg, ip after 2 hrs; type: functional, organism-based; design: dose 300 mg/kg; procedure, shortened: as §3
Mus musculus [17] = test: Neurotoxicity in albino mouse at 300 mg/kg, ip after 0.5 hrs by rotarod test; type: toxicity, organism-based; design: dose 300 mg/kg, route intraperitoneal; conditions: in vivo; procedure, shortened: as §2
Mus musculus [18] = test: Anticonvulsant activity in albino mouse assessed as protection against 6 Hz psychomotor seizure at 100 mg/kg, ip after 0.5 to 2 hrs; type: functional, organism-based; design: dose 100 mg/kg
Procedure, shortened: (§4)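 Mice given 100 mg/kg ip and tested at intervals between 0.25 and 4 h. A constant-current device delivered corneal stimulation at 32 mA as 0.2 ms monopolar rectangular pulses at 6 Hz for 3 s. Mice were restrained during stimulation, then released into an observation cage. The readout was protection against the psychomotor seizure (stunned posture, forelimb clonus, Straub tail), scored as number protected/number tested.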

Mus musculus [19] = test: Neurotoxicity in albino mouse at 100 mg/kg, ip after 0.5 to 2 hrs by rotarod test; type: toxicity, organism-based; design: dose 100 mg/kg, route intraperitoneal; conditions: in vivo; procedure, shortened: as §2
Mus musculus [20] = test: Neurotoxicity in albino mouse at 100 mg/kg, ip after 0.25 to 4 hrs by rotarod test; type: toxicity, organism-based; design: dose 100 mg/kg, route intraperitoneal; conditions: in vivo; procedure, shortened: as §2
Mus musculus [21] = test: Neurotoxicity in albino mouse assessed as loss of righting reflex at 300 mg/kg, ip after 0.5 hrs by rotarod test; type: toxicity, organism-based; design: dose 300 mg/kg, route intraperitoneal; conditions: in vivo; procedure, shortened: as §2
Mus musculus [22] = test: Anticonvulsant activity in albino mouse assessed as protection against 6 Hz psychomotor seizure at 100 mg/kg, ip after 0.25 to 0.5 hrs; type: functional, organism-based; design: dose 100 mg/kg; procedure, shortened: as §4
Mus musculus [23] = test: Anticonvulsant activity in albino mouse assessed as protection against 6 Hz psychomotor seizure at 100 mg/kg, ip after 1 to 4 hrs; type: functional, organism-based; design: dose 100 mg/kg; procedure, shortened: as §4

Compound	Activity (Mus musculus [1])	Activity (Mus musculus [2])	Activity (Mus musculus [3])	Activity (Mus musculus [4])	Activity (Mus musculus [5])	Activity (Mus musculus [6])	Activity (Mus musculus [7])	Activity (Mus musculus [8])	Activity (Mus musculus [9])	Activity (Mus musculus [10])	Activity (Mus musculus [11])	Activity (Mus musculus [12])	Activity (Mus musculus [13])	also measured
CC[C@H](C)[C@@H]1N[C@@H](c2ccccc2)C(=O)NC1=O	inactive	Non-toxic	Non-toxic	inactive	inactive	inactive	Non-toxic	inactive	inactive	inactive	–	–	–	–
O=C1NC(=O)[C@@H](c2ccccc2)N[C@H]1c1ccccc1	–	–	–	–	–	–	–	–	–	–	inactive	Non-toxic	Non-toxic	Activity (Mus musculus [14]): inactive; Activity (Mus musculus [15]): Non-toxic; Activity (Mus musculus [16]): inactive
O=C1NC(=O)[C@H](c2ccccc2)N[C@H]1Cc1ccccc1	inactive	Non-toxic	Non-toxic	inactive	inactive	inactive	Non-toxic	Active	inactive	inactive	–	–	–	Activity (Mus musculus [17]): Non-toxic
O=C1CN(c2ccccc2)C(c2ccccc2)C(=O)N1 (racemic)	inactive	Non-toxic	Non-toxic	inactive	inactive	inactive	Non-toxic	inactive	inactive	inactive	–	–	–	Activity (Mus musculus [17]): Non-toxic
O=C1NC(=O)[C@H](c2ccccc2)N[C@H]1c1ccccc1	–	–	–	–	–	–	–	–	–	–	inactive	Non-toxic	Toxic	Activity (Mus musculus [18]): inactive; Activity (Mus musculus [16]): Active; Activity (Mus musculus [19]): Non-toxic
CC(C)C[C@@H]1N[C@@H](c2ccccc2)C(=O)NC1=O	inactive	Non-toxic	Non-toxic	inactive	inactive	inactive	Non-toxic	Active	inactive	inactive	–	–	–	–
CC(C)[C@@H]1N[C@@H](c2ccccc2)C(=O)NC1=O	inactive	Non-toxic	Non-toxic	inactive	inactive	inactive	Non-toxic	Active	inactive	–	–	–	–	Activity (Mus musculus [20]): Non-toxic; Activity (Mus musculus [21]): Toxic; Activity (Mus musculus [22]): Active; Activity (Mus musculus [23]): inactive
O=C1CN(Cc2ccccc2)C(c2ccccc2)C(=O)N1 (racemic)	–	–	–	–	–	–	–	–	–	–	inactive	Non-toxic	Non-toxic	Activity (Mus musculus [14]): inactive; Activity (Mus musculus [15]): Non-toxic
CC(C)[C@@H]1N[C@H](c2ccccc2)C(=O)NC1=O	inactive	Non-toxic	Non-toxic	inactive	inactive	inactive	Non-toxic	Active	inactive	inactive	–	–	–	–
